Reference: ChEMBL document CHEMBL1151448, “Comparative antianaerobic activities of doripenem determined by MIC and time-kill analysis” (2008)

Assays:
Type in all cases: functional
Bacteroides fragilis = test: Bactericidal activity against beta lactamase-positive Bacteroides fragilis isolated from intra-abdominal infection and pelvic inflammatory disease patients assessed as bacterial killing at MIC after 48 hrs by time kill analysis
How it was run: (§1)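 Macrodilution time-kill in prereduced brucella broth with 5% laked horse blood, hemin 5 μg/ml and vitamin K1 1 μg/ml, at final inoculum 10^6–10^7 CFU/ml. […] Viable counts were taken at 6, 12, 24 and 48 h on plates incubated 48 h anaerobically. 99.9% kill was taken as bactericidal.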

[1] = test system: Bacteroides thetaiotaomicron; test: Bactericidal activity against beta lactamase-positive Bacteroides thetaiotaomicron isolated from intra-abdominal infection and pelvic inflammatory disease patients assessed as bacterial killing at MIC after 48 hrs by time kill analysis; how it was run: as §1
Prevotella intermedia = test: Bactericidal activity against beta lactamase-positive Prevotella intermedia isolated from intra-abdominal infection and pelvic inflammatory disease patients assessed as bacterial killing at MIC after 48 hrs by time kill analysis
How it was run: (§2)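 Anaerobic macrodilution time-kill. Inoculum from brucella blood plates, prepared and diluted in prereduced brucella broth inside the anaerobe chamber. Final 10^6 to 10^7 CFU/ml in prereduced brucella broth with 5% laked horse blood cells, 5 μg/ml hemin and 1 μg/ml vitamin K1. […] Shaken at 35°C for 48 h. Viable counts taken at 6, 12, 24 and 48 h. 99.9% kill taken as bactericidal.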

Finegoldia magna = test: Bactericidal activity against beta lactamase-positive Finegoldia magna isolated from intra-abdominal infection and pelvic inflammatory disease patients assessed as bacterial killing at MIC after 48 hrs by time kill analysis; how it was run: as §2
Fusobacterium nucleatum = test: Bactericidal activity against beta lactamase-positive Fusobacterium nucleatum isolated from intra-abdominal infection and pelvic inflammatory disease patients assessed as bacterial killing at MIC after 48 hrs by time kill analysis; how it was run: as §2
Clostridium perfringens = test: Bactericidal activity against Clostridium perfringens isolated from intra-abdominal infection and pelvic inflammatory disease patients assessed as bacterial killing at MIC after 48 hrs by time kill analysis
How it was run: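 Time-kill in prereduced brucella broth with 5% laked horse blood cells, hemin and vitamin K1. […] Viable counts taken at 6, 12, 24 and 48 h, plates incubated 48 h anaerobically. Kill scored as 90%, 99% or 99.9%; 99.9% defines bactericidal.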

Clostridioides difficile = test: Bactericidal activity against Clostridium difficile isolated from intra-abdominal infection and pelvic inflammatory disease patients assessed as bacterial killing at MIC after 48 hrs by time kill analysis; how it was run: as §1

Measured: Activity

C[C@@H](O)[C@H]1C(=O)N2C(C(=O)O)=C(SCCNC=N)C[C@H]12 [IMIPENEM ANHYDROUS]
99%: all assays above

C[C@@H](O)[C@H]1C(=O)N2C(C(=O)O)=C(S[C@@H]3CN[C@H](CNS(N)(=O)=O)C3)[C@H](C)[C@H]12 [DORIPENEM]
99%: all assays above
